Source: ChEMBL document CHEMBL1926570, “Ultrasound mediated catalyst free synthesis of 6H-1-benzopyrano[4,3-b]quinolin-6-ones leading to novel quinoline derivatives: their evaluation as potential anti-cancer agents” (Bioorg Med Chem, 2012)

Legend:
MDA-MB-231 = experiment: Cytotoxicity against human MDA-MB-231 cells after 24 hrs by MTT assay; type: functional, cell-based; details: MDA-MB-231, 24 h
Method in brief: (§1)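 Cells obtained from National Center for Cell Sciences, Pune, and grown in RPMI-1640 with 10% heat-inactivated FBS, penicillin/streptomycin and 2 mM glutamine at 37 °C, 5% CO₂. Seeded at 5 × 10³ cells/well and treated with or without compound at 1 and 10 for 24 h. MTT (5 mg/ml in PBS) was added for 2 h at 37 °C, then DMSO, and absorbance read at 570 nm. Triplicate wells per point; IC50 is 50% growth inhibition relative to untreated cells.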

COLO 205 = experiment: Cytotoxicity against human COLO205 cells after 24 hrs by MTT assay; type: functional, cell-based; details: COLO 205, 24 h; method in brief: as §1
[1] = biological target: T1, NAD-dependent protein deacetylase sirtuin-1 (Homo sapiens) (UniProt Q96EB6); experiment: Inhibition of human N-terminally hexa-his-tagged SIRT1 expressed in Escherichia coli BL21 (DE3) at 10 uM after 15 mins by […]
T1 sequence (whole entry): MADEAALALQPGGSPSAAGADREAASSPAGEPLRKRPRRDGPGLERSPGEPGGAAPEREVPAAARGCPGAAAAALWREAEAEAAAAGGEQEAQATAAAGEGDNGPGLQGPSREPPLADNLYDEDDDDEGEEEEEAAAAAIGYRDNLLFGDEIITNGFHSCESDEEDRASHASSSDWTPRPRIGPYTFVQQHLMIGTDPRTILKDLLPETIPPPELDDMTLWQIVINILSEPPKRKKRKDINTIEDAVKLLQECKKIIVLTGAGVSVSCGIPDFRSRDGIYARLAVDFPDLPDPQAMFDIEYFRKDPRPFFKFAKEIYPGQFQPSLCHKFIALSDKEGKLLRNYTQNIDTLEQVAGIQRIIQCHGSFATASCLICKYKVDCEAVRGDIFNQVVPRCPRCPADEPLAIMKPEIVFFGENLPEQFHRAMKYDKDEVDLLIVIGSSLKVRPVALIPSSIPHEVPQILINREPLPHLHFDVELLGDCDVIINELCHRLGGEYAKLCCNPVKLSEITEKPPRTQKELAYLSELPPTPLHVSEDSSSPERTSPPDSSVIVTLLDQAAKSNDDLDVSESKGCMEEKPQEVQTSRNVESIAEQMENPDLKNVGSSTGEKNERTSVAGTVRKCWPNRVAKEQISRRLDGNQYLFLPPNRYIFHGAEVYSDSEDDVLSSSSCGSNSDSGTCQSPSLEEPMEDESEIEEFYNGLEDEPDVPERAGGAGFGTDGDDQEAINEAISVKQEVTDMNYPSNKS
Method in brief: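 Commercial SIRT1 fluorescence kit using bacterially purified human Sirt1, fluorophore-labelled substrate peptide (25) and NAD⁺ (25), with or without compound at 10, for 15 min at 37 °C. Stop solution was then added for 45 min at room temperature. Fluorescence read at Ex 360/Em 450 nm. The no-enzyme blank and the compound autofluorescence (no-enzyme) control were subtracted.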

K562 = experiment: Cytotoxicity against human K562 cells after 24 hrs by MTT assay; type: functional, cell-based; details: K562, 24 h; method in brief: as §1
IMR-32 = experiment: Cytotoxicity against human IMR32 cells after 24 hrs by MTT assay; type: functional, cell-based; details: IMR-32, 24 h; method in brief: as §1

## NS(=O)(=O)c1cc(C(=O)O)cc([N+](=O)[O-])c1NCc1cc2ccccc2nc1-c1ccccc1O
MDA-MB-231
  IC50: 8 µM
COLO 205
  IC50: 19 µM
[1]
  inhibition: 61%
K562
  IC50: 10 µM
IMR-32
  IC50: 18 µM

## CS(=O)(=O)N(Cc1cn(Cc2cc3ccccc3nc2-c2ccccc2O)nn1)c1ccccc1I
MDA-MB-231
  IC50: 8 µM
COLO 205
  IC50: 12 µM
[1]
  inhibition: 62%
K562
  IC50: 13 µM
IMR-32
  IC50: 38 µM

## NCc1cc2ccccc2nc1-c1ccccc1O
MDA-MB-231
  IC50: 19 µM
COLO 205
  IC50: 32 µM
[1]
  inhibition: 59%
K562
  IC50: 23 µM
IMR-32
  IC50: 46 µM

## OCc1cc2cc(F)c(F)cc2nc1-c1ccccc1O
MDA-MB-231
  IC50: > 100 µM
COLO 205
  IC50: > 100 µM
[1]
  inhibition: 48%
K562
  IC50: 12 µM
IMR-32
  IC50: 63 µM

## OCc1cc2ccccc2nc1-c1ccccc1O
MDA-MB-231
  IC50: > 100 µM
COLO 205
  IC50: 40 µM
K562
  IC50: 74 µM
IMR-32
  IC50: > 100 µM

## Cc1ccc2nc3c(cc2c1)c(=O)oc1ccccc13
MDA-MB-231
  IC50: 12 µM
COLO 205
  IC50: 29 µM
K562
  IC50: 23 µM
IMR-32
  IC50: 33 µM

## Cc1ccc2nc(-c3ccccc3O)c(CO)cc2c1
MDA-MB-231
  IC50: > 100 µM
COLO 205
  IC50: > 100 µM
K562
  IC50: 12 µM
IMR-32
  IC50: > 100 µM

## O=c1oc2ccccc2c2nc3c(F)c(F)ccc3cc12
MDA-MB-231
  IC50: 23 µM
COLO 205
  IC50: 29 µM
[1]
  inhibition: 48%
K562
  IC50: 28 µM
IMR-32
  IC50: 36 µM

## O=c1oc2ccccc2c2nc3ccc(F)cc3cc12
MDA-MB-231
  IC50: 11 µM
COLO 205
  IC50: 17 µM
K562
  IC50: 37 µM
IMR-32
  IC50: 43 µM

## [N-]=[N+]=NCc1cc2ccccc2nc1-c1ccccc1O
MDA-MB-231
  IC50: 12 µM
COLO 205
  IC50: 19 µM
[1]
  inhibition: 53%
K562
  IC50: 11 µM
IMR-32
  IC50: 24 µM

## O=c1oc2ccccc2c2nc3cc(F)ccc3cc12
MDA-MB-231
  IC50: 29 µM
COLO 205
  IC50: 21 µM
K562
  IC50: 35 µM
IMR-32
  IC50: 41 µM

## O=c1oc2ccccc2c2nc3cc(F)c(F)cc3cc12
MDA-MB-231
  IC50: 8 µM
COLO 205
  IC50: 11 µM
K562
  IC50: 41 µM
IMR-32
  IC50: 25 µM

## O=c1oc2ccccc2c2nc3cc(Br)ccc3cc12
MDA-MB-231
  IC50: 19 µM
COLO 205
  IC50: 38 µM
K562
  IC50: 23 µM
IMR-32
  IC50: 23 µM

## O=c1oc2ccccc2c2nc3ccccc3cc12
MDA-MB-231
  IC50: 12 µM
COLO 205
  IC50: 18 µM
K562
  IC50: 43 µM
IMR-32
  IC50: 28 µM

## COc1cccc2cc3c(=O)oc4ccccc4c3nc12
MDA-MB-231
  IC50: 16 µM
COLO 205
  IC50: 24 µM
K562
  IC50: 35 µM
IMR-32
  IC50: 46 µM

## COc1ccc2c(c1)[nH]c1c(C)nccc12 [HARMINE]
MDA-MB-231
  IC50: 54 µM
COLO 205
  IC50: 46 µM
K562
  IC50: 45 µM
IMR-32
  IC50: 68 µM

## O=c1oc2ccccc2c2nc3ccc(Cl)cc3cc12
MDA-MB-231
  IC50: 14 µM
COLO 205
  IC50: 16 µM
K562
  IC50: 32 µM
IMR-32
  IC50: 46 µM

## COc1ccc2nc3c(cc2c1)c(=O)oc1ccccc13
MDA-MB-231
  IC50: 9 µM
COLO 205
  IC50: 41 µM
K562
  IC50: 39 µM
IMR-32
  IC50: 36 µM

## OCc1cc2cc(Cl)ccc2nc1-c1ccccc1O
MDA-MB-231
  IC50: > 100 µM
COLO 205
  IC50: 24 µM
K562
  IC50: 11 µM
IMR-32
  IC50: 65 µM
